Values belong to the molecule of their own block, whether it stands above or below them.
Experiments:
AtALMT9 [1] = biological target: T1, AtALMT9 (Arabidopsis thaliana, UniProt Q9LS46); assay: patch clamp of excised cytosolic-side-out vacuolar patches, chloride current; type: biochemical; settings: activator; 1 mM cytosolic; 100 mM chloride bath, pH 7.5
T1 sequence (Q9LS46 1-598): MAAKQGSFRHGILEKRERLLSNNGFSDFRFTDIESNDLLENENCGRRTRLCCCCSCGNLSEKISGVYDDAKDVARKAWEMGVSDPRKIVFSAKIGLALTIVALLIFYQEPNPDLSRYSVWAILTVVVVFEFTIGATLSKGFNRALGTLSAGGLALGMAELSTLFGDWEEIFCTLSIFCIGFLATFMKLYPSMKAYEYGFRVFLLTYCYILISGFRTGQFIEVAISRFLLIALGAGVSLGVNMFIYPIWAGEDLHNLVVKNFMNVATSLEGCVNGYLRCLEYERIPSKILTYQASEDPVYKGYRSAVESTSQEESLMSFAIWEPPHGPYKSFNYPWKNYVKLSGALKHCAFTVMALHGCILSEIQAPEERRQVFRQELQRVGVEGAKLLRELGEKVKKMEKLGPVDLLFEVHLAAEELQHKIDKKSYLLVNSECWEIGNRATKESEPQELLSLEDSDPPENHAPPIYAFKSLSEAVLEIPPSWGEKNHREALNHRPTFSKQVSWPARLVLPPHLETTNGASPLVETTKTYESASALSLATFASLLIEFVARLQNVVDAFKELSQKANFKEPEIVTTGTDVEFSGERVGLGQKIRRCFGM
In short: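 Vacuoles came from transiently transformed N. benthamiana leaves expressing the channel (2–3 days post-agroinfiltration) and were released from mesophyll protoplasts by EDTA and mild osmotic shock. Excised cytosolic-side-out patches (seal >2 GΩ) were held in symmetrical chloride: pipette 100 mM HCl pH 6, bath 100 mM HCl, 3 mM MgCl₂, 0.1 mM CaCl₂ pH 7.5. Test compound was perfused on the cytosolic side. Steady currents were compared at -120 mV, before versus after.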

AtALMT9 [2] = biological target: T1, AtALMT9; assay: patch clamp of excised cytosolic-side-out vacuolar patches, chloride current; type: biochemical; settings: activator, not permeant, -120 mV, chloride bath, pH 7.5
AtALMT9 [3] = biological target: T1, AtALMT9; assay: patch clamp of excised cytosolic-side-out vacuolar patches, Hill fit; type: cell-based
[4] = substrate: O=C(O)C[C@H](O)C(=O)O; assay: cells, lysate or membranes; settings: malate transport into vacuole

Molecule: O=C(O)c1cccc(C(=O)O)c1 [isophtalate]
fold increase of chloride current (AtALMT9 [2]): 2.1±0.1 fold

B1: AtALMT9 (Arabidopsis thaliana) (protein)
chain: T1 sequence (Q9LS46 1-598)
Km [4]: 27 mM

Further lines, results first:

fold increase of chloride current at 1 mM (AtALMT9 [1]): 5.7±0.4 fold
Molecule: O=C(O)/C=C/C(=O)O [fumarate]

EC50 (AtALMT9 [3]): 300 µM
Molecule: O=C(O)C[C@H](O)C(=O)O [malate]

fold increase of chloride current at 1 mM (AtALMT9 [1]): 2.0±0.2 fold
Molecule: O=C(O)CC(=O)C(=O)O [oxaloacetate]
